{"data": "Measurements from different studies", "RORC": "Nuclear receptor ROR-gamma (RORC, Homo sapiens, UniProt P51449)", "SIRT2": "NAD-dependent protein deacetylase sirtuin-2 (SIRT2, Homo sapiens, UniProt Q8IXJ6)", "SLC22A8": "Organic anion transporter 3 (SLC22A8, Homo sapiens, UniProt Q8TCC7)", "CDC7": "Cell division cycle 7-related protein kinase (CDC7, Homo sapiens, UniProt O00311)", "polA": "DNA polymerase I, thermostable (polA, Thermus aquaticus, UniProt P19821)", "AMY2": "Pancreatic alpha-amylase (AMY2, Sus scrofa, UniProt P00690)", "FRK": "Tyrosine-protein kinase FRK (FRK, Homo sapiens, UniProt P42685)", "Maoa": "Amine oxidase [flavin-containing] A (Maoa, Rattus norvegicus, UniProt P21396)", "note": "Protocols differ between the studies behind these lines."}
{"SMILES": "O=S(=O)(c1cccc(C(F)(F)F)n1)N1CCc2ccc(OCc3c(F)cccc3Cl)cc21", "target": "RORC", "assay": "ligand displacement, radioligand", "IC50": "250 nM"}
{"SMILES": "CCCCCCCCCCCCNC(=S)NCCCC[C@H](NC(=O)OCc1ccccc1)C(=O)N[C@@H](CCCCN)C(=O)N[C@@H](CCCNC(=N)N)C(N)=O", "target": "SIRT2", "assay": "enzyme activity, inhibitor", "IC50": "90 nM"}
{"SMILES": "O=c1oc(Cl)c(Cl)c2ccccc12", "target": "Chymotrypsinogen A (Bos taurus, UniProt P00766)", "assay": "enzyme activity, inhibitor, fluorescence", "IC50": "2800 nM"}
{"SMILES": "C[C@H](CCCOc1cccc(CO)c1)[C@H]1CC[C@H]2[C@@H]3CC=C4C[C@@H](O)CC[C@]4(C)[C@H]3CC[C@]12C", "target": "RORC", "assay": "reporter gene, inverse agonist, luciferase", "IC50": "193 nM"}
{"SMILES": "O=C(O)CNC(=O)C(=O)O", "target": "Hypoxia-inducible factor 1-alpha inhibitor (HIF1AN, Homo sapiens, UniProt Q9NWT6)", "assay": "enzyme activity, inhibitor, mass spectrometry", "IC50": "< 1000 nM"}
{"SMILES": "CC(C)(C)C(O)/C=C/c1ccc2c(c1)OCO2 (stereo not drawn)", "target": "SLC22A8", "assay": "transporter uptake, inhibitor", "IC50": "27600 nM"}
{"SMILES": "CC(C)[C@H](N)c1nc2cc(-c3ccncc3F)sc2c(=O)[nH]1", "target": "CDC7", "assay": "enzyme activity, inhibitor", "IC50": "1.84 nM"}
{"SMILES": "C=CC(=O)Nc1cc(Nc2nccc(Nc3cc(Cl)c(F)cc3C(C)(C)O)n2)c(OC)cc1N1CC[C@@H](N(C)C)C1", "target": "Tyrosine-protein kinase Fes/Fps (FES, Homo sapiens, UniProt P07332)", "assay": "enzyme activity, inhibitor", "setting": "with preincubation", "IC50": "1760 nM"}
{"SMILES": "CC(C)C[C@H](NC(=O)[C@H](Cc1ccccc1)NC(=O)[C@@H](N)Cc1ccc(O)cc1)C(=O)N[C@@H](Cc1ccccc1)C(=O)N[C@@H](CCCNC(=N)N)C(=O)N1CCC[C@H]1C(=O)N[C@@H](CCCNC(=N)N)C(=O)N[C@@H](CC(N)=O)C(N)=O", "target": "Neuromedin-U receptor 1 (Mus musculus, UniProt O55040)", "assay": "ligand displacement, radioligand", "IC50": "0.38 nM"}
{"SMILES": "O=C(O)c1ccnc2c(O)cccc12", "target": "Lysine-specific demethylase 4D (KDM4D, Homo sapiens, UniProt Q6B0I6)", "assay": "enzyme activity, inhibitor, AlphaScreen", "IC50": "7300 nM"}
{"SMILES": "Cc1cccc(S(=O)(=O)N2CCc3ccc(OCc4c(F)cccc4Cl)cc32)c1", "target": "RORC", "assay": "ligand displacement, radioligand", "IC50": "230 nM"}
{"SMILES": "O=C1OC[C@H]2OC(O)[C@H](O)[C@@H](O)[C@@H]2OC(=O)c2cc(O)c(O)c(O)c2-c2c(O)c(O)c3oc(=O)c4c(c(O)c(O)c5oc(=O)c2c3c54)-c2c1cc(O)c(O)c2O (mixture of isomers)", "target": "Genome polyprotein, protease (Hepatitis C virus genotype 1b, UniProt Q9WMX2)", "assay": "enzyme activity, inhibitor, fluorescence", "IC50": "< 100 nM"}
{"SMILES": "CCCCCCCCCCCCCCCCCC(=O)Oc1ccc2ccc(=O)oc2c1", "target": "polA", "assay": "enzyme activity, inhibitor", "IC50": "> 200000 nM"}
{"SMILES": "CCCCCCCCCCCCNC(=S)NCCCC[C@H](NC(=O)OCc1ccccc1)C(=O)N[C@@H](C)C(=O)N[C@@H](CCCNC(=N)N)C(N)=O", "target": "SIRT2", "assay": "enzyme activity, inhibitor", "IC50": "140 nM"}
{"SMILES": "Cc1cccc(Nc2ccccc2C(=O)O)c1C", "target": "SLC22A8", "assay": "transporter uptake, inhibitor", "IC50": "1750 nM"}
{"SMILES": "C=C(C)[C@@H]1CCC(C)=C[C@H]1c1c(O)cc(CCCCC)cc1O", "target": "Prostaglandin E synthase (PTGES, Homo sapiens, UniProt O14684)", "assay": "enzyme activity, inhibitor", "IC50": "> 10000 nM"}
{"SMILES": "Cc1cnc(-c2ccc(-c3ccc(NC(=O)Nc4c(F)cc(F)cc4F)cc3F)c3c2C(=O)NC3)[nH]1", "target": "Tyrosine-protein kinase Fer (FER, Homo sapiens, UniProt P16591)", "assay": "enzyme activity, inhibitor", "IC50": "14.8 nM"}
{"SMILES": "Cc1ccc(NC(=O)c2ccc(C)c(C(F)(F)F)c2)cc1C#Cc1nn(C2CCC(O)CC2)c2ncnc(N)c12 (stereo not drawn)", "target": "Fibroblast growth factor receptor 3 (FGFR3, Homo sapiens, UniProt P22607)", "assay": "enzyme activity, inhibitor, radiometric", "IC50": "120 nM"}
{"SMILES": "CC(C)[C@H](N)c1nc2cc(-c3ccnnc3)sc2c(=O)[nH]1", "target": "CDC7", "assay": "enzyme activity, inhibitor", "IC50": "3930 nM"}
{"SMILES": "C=C(NC(=O)[C@H](CCCCNC(=S)CCCCCCCCCCCCC)NS(C)(=O)=O)C(=O)N[C@@H](CCCNC(=N)N)C(N)=O", "target": "SIRT2", "assay": "enzyme activity, inhibitor", "IC50": "30 nM"}
{"SMILES": "CN(C(=O)n1cnc(-c2ccc[n+]([O-])c2)c1)C1CCCCC1", "target": "SLC22A8", "assay": "transporter uptake, inhibitor", "test system": "HEK293", "IC50": "> 33300 nM"}
{"SMILES": "COc1ccc(S(=O)(=O)N/N=C2\\C(=O)Nc3ccc(Cl)cc32)cc1", "target": "AMY2", "assay": "enzyme activity, inhibitor", "IC50": "13100 nM"}
{"SMILES": "CCNC(=O)[C@H](CCCNC(=N)CCl)NC(=O)c1ccccc1", "target": "Protein-arginine deiminase type-3 (PADI3, Homo sapiens, UniProt Q9ULW8)", "assay": "enzyme activity, inhibitor", "IC50": "26000 nM"}
{"SMILES": "O=S(=O)(c1cccc(C(F)(F)F)c1)N1c2cc(OCc3c(F)cncc3Cl)ccc2CC1C(F)(F)F (stereo not drawn)", "target": "RORC", "assay": "ligand displacement, radioligand", "IC50": "290 nM"}
{"SMILES": "COc1cc2nccc(Oc3ccc(NC(=O)c4cc5c(n(-c6ccccc6)c4=O)CCCC5=O)nc3)c2cc1OC", "target": "FRK", "assay": "enzyme activity in cells, inhibitor, ATP luminescence", "IC50": "> 100 nM"}
{"SMILES": "COc1cc(N2CCN(C)CC2)ccc1Nc1ncc2c(n1)N(C)c1ccccc1C(=O)N2C", "target": "Serine/threonine-protein kinase DCLK1 (DCLK1, Homo sapiens, UniProt O15075)", "assay": "enzyme activity, inhibitor, mobility shift", "IC50": "16 nM"}
{"SMILES": "CN1CCN(c2ccnc(C(=O)N3CCC[C@H](C(=O)Nc4cccc(-c5ccc(C(N)=O)cc5)c4)C3)c2)CC1", "target": "Histone lysine demethylase PHF8, PHD (PHF8, Homo sapiens, UniProt Q9UPP1)", "assay": "cell-free assay, inhibitor, TR-FRET", "IC50": "> 100000 nM"}
{"SMILES": "O=S(=O)(c1cccc(C(F)(F)F)c1)N1CCc2ccc(OCc3c(Cl)cncc3C(F)(F)F)cc21", "target": "RORC", "assay": "ligand displacement, radioligand", "IC50": "190 nM"}
{"SMILES": "CNC(=O)c1cc2c(Oc3ccc(NC(=O)C4(C(=O)Nc5ccc(F)cc5)CC4)cc3)ccnc2cc1OC", "target": "FRK", "assay": "enzyme activity, inhibitor, radiometric", "IC50": "13 nM"}
{"SMILES": "CC1Cc2ccc(OCc3c(F)cccc3Cl)cc2N1S(=O)(=O)c1cccc(C(F)(F)F)c1 (stereo not drawn)", "target": "RORC", "assay": "ligand displacement, radioligand", "IC50": "380 nM"}
{"SMILES": "CCCCCCCCNC(=S)NCCCC[C@H](NS(C)(=O)=O)C(=O)N[C@H](C)C(=O)N[C@@H](CCCNC(=N)N)C(N)=O", "target": "SIRT2", "assay": "enzyme activity, inhibitor", "IC50": "400 nM"}
{"SMILES": "O=S(=O)(c1cncc(C(F)(F)F)c1)N1CCc2ccc(OCc3c(F)cccc3Cl)cc21", "target": "RORC", "assay": "ligand displacement, radioligand", "IC50": "290 nM"}
{"SMILES": "O=C1Nc2ccc([N+](=O)[O-])cc2/C1=N/NS(=O)(=O)c1cc(Cl)cc(Cl)c1O", "target": "AMY2", "assay": "enzyme activity, inhibitor", "IC50": "1300 nM"}
{"SMILES": "CCCCCCCCCCCCNC(=S)NCCCC[C@H](NC(=O)OCc1ccccc1)C(=O)N[C@@H](Cc1c[nH]c2ccccc12)C(=O)N[C@@H](CCCCNC(=N)N)C(N)=O", "target": "SIRT2", "assay": "enzyme activity, inhibitor", "IC50": "210 nM"}
{"SMILES": "O=C1Nc2ccc([N+](=O)[O-])cc2/C1=N/NS(=O)(=O)c1ccc(Cl)cc1", "target": "AMY2", "assay": "enzyme activity, inhibitor", "IC50": "4100 nM"}
{"SMILES": "CC(=NN=C1CS(=O)(=O)N(C)c2ccccc21)c1cc(Cl)sc1Cl", "target": "Maoa", "assay": "enzyme activity, inhibitor, fluorescence", "IC50": "2480 nM"}
{"SMILES": "CC(C)[C@H](N)c1nc2cc(-c3ccnc(F)c3)sc2c(=O)[nH]1", "target": "CDC7", "assay": "enzyme activity, inhibitor", "IC50": "71.7 nM"}
{"SMILES": "OC[C@@H]1[C@@H](O)[C@H](O)[C@@H](O)[C@@H]2O[C@H]12", "target": "Beta-glucosidase (GBA2, Homo sapiens, UniProt Q9HCG7)", "assay": "enzyme activity, inhibitor", "setting": "pH 7, lysate", "IC50": "7480 nM"}
{"SMILES": "CCCCCCCCCCCCCC(=O)Oc1ccc2ccc(=O)oc2c1", "target": "polA", "assay": "enzyme activity, inhibitor", "IC50": "113000 nM"}
{"SMILES": "COc1cc(C=Cc2cc(-c3ccccc3)nc(O)n2)ccc1O", "target": "AMY2", "assay": "enzyme activity, inhibitor, absorbance", "IC50": "23700 nM"}
{"SMILES": "CC(Oc1ccc2c(c1)N(S(=O)(=O)c1cccc(C(F)(F)F)c1)CC2)c1c(F)cccc1Cl (stereo not drawn)", "target": "RORC", "assay": "ligand displacement, radioligand", "IC50": "350 nM"}
{"SMILES": "CN1CCN(c2ccc(Nc3ncc4cc(C#N)c(=O)n(C5CCCC5)c4n3)cc2)CC1", "target": "Ephrin type-A receptor 5 (EPHA5, Homo sapiens, UniProt P54756)", "assay": "enzyme activity, inhibitor", "IC50": "408 nM"}
{"SMILES": "CC(=NN=C1CS(=O)(=O)N(C)c2ccccc21)c1sccc1Cl", "target": "Maoa", "assay": "enzyme activity, inhibitor, fluorescence", "IC50": "1040 nM"}
{"SMILES": "O=S(=O)(c1cc(Cl)cc(Cl)c1)N1CCc2ccc(OCc3c(F)cccc3Cl)cc21", "target": "RORC", "assay": "ligand displacement, radioligand", "IC50": "340 nM"}
{"SMILES": "CCCCCCCCCCCCNC(=S)NCCCC[C@H](NS(C)(=O)=O)C(=O)N[C@H](C)C(=O)N[C@@H](CCCNC(=N)N)C(=O)N1CCOCC1", "target": "SIRT2", "assay": "enzyme activity, inhibitor", "IC50": "90 nM"}
